Assay results as given in the RNAGym collection of RNA variant scans (doi:10.1101/gad.245936.114).
Fewer inactive variants are shown than the library holds.

B1: tRNA (parent)
chain: CUCUCGGUAGCCAAGUUGGUUUAAGGCGCAAGACUUUAAUUUAUCACUACGAAAUCUUGAGAUCGGGCGUUCGACUCGCCCCCGGGAGAUUUUUUCCUCGAGCAA

Variants of: B1
Assay: nonsense suppression (GFP-seq) (ratio to wild type); higher = more function; SUP4oc tRNA, yeast GFP reporter sort-seq
Procedure, shortened: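 Each variant's nonsense suppression (GFPSEQ) is a cell-share-weighted bin median GFP/RFP relative to the unmutated parent tRNA. Yeast with genome-integrated tRNA variants from a ~3% random-mutation library, a galactose-driven GFP ochre reporter and RFP were grown in raffinose/galactose medium with 80 mg/L adenine, then sorted into GFP/RFP bins for Illumina sequencing. Variants needed ≥100 reads and ≥30 cells.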
U55C U63A C75G showed a nonsense suppression of 0.0265. For U58C G69A, the nonsense suppression was no more than 0.026. In the case of G26C A60C, the nonsense suppression is reported as 0.027. Variant A13C C68G G88A has a nonsense suppression of no more than 0.026. With C11U G66A the nonsense suppression was no more than 0.026. With G28A A33U the nonsense suppression was 0.0279. Variant U2A G73A has a nonsense suppression of 0.0508. Variant G67U C79G has a nonsense suppression of 0.768. With U21C G25A G26A the nonsense suppression was no more than 0.026. A24U A54U gave a nonsense suppression of 0.208. With A31G G61C the nonsense suppression was 0.275. U4G C81U gave a nonsense suppression of 0.161. U2A C27U A31G U57C gave a nonsense suppression of no more than 0.026. Variant A13U C79A G84U has a nonsense suppression of no more than 0.026. With U17C A62G U70C the nonsense suppression was no more than 0.026. In the case of C5G A24U U57C G66U, the nonsense suppression is reported as no more than 0.026. G6U C83G gave a nonsense suppression of 0.923. Work on U8C A9U A54U yielded a nonsense suppression of no more than 0.026. For G61C G88A, the nonsense suppression was 0.0268. Variant U22A A33U A89C has a nonsense suppression of no more than 0.026. U17C G73A showed a nonsense suppression of 0.899. For A33U G73C, the nonsense suppression was no more than 0.026. Work on G18U C83A yielded a nonsense suppression of no more than 0.026. Work on U76A C77A yielded a nonsense suppression of no more than 0.026. Variant G59C A60C U71G G78A has a nonsense suppression of no more than 0.026. A62U G84C showed a nonsense suppression of 0.0347. Variant U17C G28C C75G has a nonsense suppression of 1.02. Variant A14U G18C C80U has a nonsense suppression of no more than 0.026. For A54C C82U, the nonsense suppression was 0.211. For A13C U76A, the nonsense suppression was 0.282. With C5G U55C G69C G86U the nonsense suppression was no more than 0.026. For G18C A24C A33U, the nonsense suppression was no more than 0.026. C3G A31C C68G C77U showed a nonsense suppression of no more than 0.026. A13G G59U showed a nonsense suppression of no more than 0.026. Variant C11A C12U G59A U71A has a nonsense suppression of no more than 0.026. G15U A23G U55G gave a nonsense suppression of no more than 0.026. With C12U the nonsense suppression was 0.773. Work on U35C U70A yielded a nonsense suppression of no more than 0.026. Work on C1A U16A G88C yielded a nonsense suppression of no more than 0.026. C3U A54C showed a nonsense suppression of 0.079. C3U G66C showed a nonsense suppression of 0.0288. A54C C64U showed a nonsense suppression of 0.0402. In the case of C1U U2C A54C G61U U76A, the nonsense suppression is reported as no more than 0.026. With G26U G88C the nonsense suppression was no more than 0.026. In the case of U4G G73U, the nonsense suppression is reported as 0.0898. In the case of C1G A54G U63G U70G, the nonsense suppression is reported as no more than 0.026. Work on C1G A31U G88A yielded a nonsense suppression of no more than 0.026. In the case of U22C G61U U63C, the nonsense suppression is reported as 0.17. For C27A A33C G66U, the nonsense suppression was no more than 0.026. C34U U63C G85C showed a nonsense suppression of no more than 0.026. G6U C82A A87U showed a nonsense suppression of no more than 0.026. U8G G18C G59A gave a nonsense suppression of no more than 0.026. For G65C C81G, the nonsense suppression was 1.06. For C75A C80U, the nonsense suppression was 1.01. Work on U8G A13G G61C C68G C82G yielded a nonsense suppression of no more than 0.026. For C3U U4C A9C, the nonsense suppression was 1.11. C56G U58C G66C gave a nonsense suppression of no more than 0.026. A33G G66C gave a nonsense suppression of 0.0263. For G19C U21C, the nonsense suppression was no more than 0.026. A23U G28C showed a nonsense suppression of no more than 0.026. U4C A30U gave a nonsense suppression of 0.0792. Variant U35C C77A G85C has a nonsense suppression of no more than 0.026. U35C A74G showed a nonsense suppression of no more than 0.026. C11A G26A U70A showed a nonsense suppression of no more than 0.026. With U16A A54U the nonsense suppression was 1.06. With A13U G15A G73U the nonsense suppression was no more than 0.026. With U16A A33G the nonsense suppression was 0.0423. Variant C29U G65A C81U has a nonsense suppression of 1.14. Variant U20A C56A G66A has a nonsense suppression of no more than 0.026. Work on U16C C83U yielded a nonsense suppression of 0.5. Variant G61A A89C has a nonsense suppression of 0.0288. For U58G G85U G86U, the nonsense suppression was no more than 0.026. Work on A74G G84C yielded a nonsense suppression of no more than 0.026. Variant A9G C11U G61C has a nonsense suppression of no more than 0.026. With C11G A30G G67U the nonsense suppression was no more than 0.026. U20G G28A C82U gave a nonsense suppression of 0.239. Work on A9G A33C G66U yielded a nonsense suppression of no more than 0.026. Work on G10A C56U G73A yielded a nonsense suppression of no more than 0.026. With A30G A89U the nonsense suppression was 0.0271. With C64G U70C G84U the nonsense suppression was no more than 0.026. For A9C U22A, the nonsense suppression was 0.709. In the case of U16G C79U, the nonsense suppression is reported as 0.852. U17G A23C gave a nonsense suppression of no more than 0.026. With C27G A74C G86A the nonsense suppression was no more than 0.026. U2C U16G gave a nonsense suppression of 0.168. U2G A14C G84C gave a nonsense suppression of no more than 0.026. Variant C11A A14G U63C has a nonsense suppression of no more than 0.026. With C5A A60G the nonsense suppression was 0.0265. C27U U58A showed a nonsense suppression of no more than 0.026. U63G C82U showed a nonsense suppression of 0.0882. A23C A30G C81A A87G gave a nonsense suppression of no more than 0.026. C3U U21A showed a nonsense suppression of 0.196. In the case of A23G U70C, the nonsense suppression is reported as no more than 0.026. G19A U63C C82A gave a nonsense suppression of no more than 0.026. In the case of A24C A60U, the nonsense suppression is reported as 1.07. Variant A62C G78A has a nonsense suppression of no more than 0.026. A30G G61C gave a nonsense suppression of 0.251. For U20G G25A G78A, the nonsense suppression was no more than 0.026. In the case of A23C U35G, the nonsense suppression is reported as no more than 0.026. For G7C U35G, the nonsense suppression was no more than 0.026. A30G U76A gave a nonsense suppression of 0.043. Work on G61C C75G yielded a nonsense suppression of 1.21. Variant U16A U20C has a nonsense suppression of 0.193. Variant U2C C12G A24C A62U C79A has a nonsense suppression of no more than 0.026. With A31G A74U the nonsense suppression was 0.029. In the case of A24C G69U, the nonsense suppression is reported as no more than 0.026. Work on C1U A9G yielded a nonsense suppression of 0.0262. Work on G69C A89G yielded a nonsense suppression of no more than 0.026. Work on U20C U22C A54U yielded a nonsense suppression of 0.412. C5U U22C U57C A74C showed a nonsense suppression of no more than 0.026. For C3A A13U, the nonsense suppression was 0.0379. With U20A G78A the nonsense suppression was 0.0977. With U8A G25C U70A the nonsense suppression was no more than 0.026. In the case of A30C A31U, the nonsense suppression is reported as no more than 0.026. For C5U G28C A30G A33U, the nonsense suppression was no more than 0.026. With U4G G61A C75A the nonsense suppression was 0.558. G6U U16C U17C G19U gave a nonsense suppression of no more than 0.026. With C27G G32U C75A C81G G88C the nonsense suppression was no more than 0.026. For G65A G73C, the nonsense suppression was no more than 0.026. U20C A31C C79A G85C showed a nonsense suppression of no more than 0.026. Work on C27A U35C G66C G88C yielded a nonsense suppression of no more than 0.026. With C27G C79A the nonsense suppression was no more than 0.026. G25C C68U showed a nonsense suppression of 0.031. A60G gave a nonsense suppression of 1.14. Variant A31U G59C has a nonsense suppression of no more than 0.026. In the case of U4G U57G A60U, the nonsense suppression is reported as no more than 0.026. For A23U G86A, the nonsense suppression was no more than 0.026. For A24G A54U, the nonsense suppression was 0.0262. For C82A A87U, the nonsense suppression was no more than 0.026. For U58A A74G G88A, the nonsense suppression was no more than 0.026. Variant C3U U8G U58G C80A C82G G86C has a nonsense suppression of no more than 0.026. For U55C U63G, the nonsense suppression was no more than 0.026. For A30G G78A, the nonsense suppression was 0.101. In the case of G19U A24G A87G, the nonsense suppression is reported as no more than 0.026. With A14G A54G the nonsense suppression was no more than 0.026. With A23G G73C the nonsense suppression was no more than 0.026. U4G A9C gave a nonsense suppression of 0.0511. A54G G73A showed a nonsense suppression of 0.122. U16C U76A A89U gave a nonsense suppression of no more than 0.026. For U17G U63C, the nonsense suppression was 0.799. With A13C G18C G26U G61C the nonsense suppression was no more than 0.026. Work on U8A C27G A54G C79U yielded a nonsense suppression of no more than 0.026. U21G U55C gave a nonsense suppression of 0.208. Work on A24U U55C yielded a nonsense suppression of 0.104. In the case of A30G U55G U63G C64A, the nonsense suppression is reported as no more than 0.026. In the case of A30C U55A, the nonsense suppression is reported as no more than 0.026. For G10U C27A, the nonsense suppression was 0.119. In the case of U8G G73C, the nonsense suppression is reported as no more than 0.026. For C3U A13U, the nonsense suppression was 0.194. With A9U A24G the nonsense suppression was 0.0422. U16C U17C G18A G67A gave a nonsense suppression of no more than 0.026. Work on G66A C72G yielded a nonsense suppression of no more than 0.026. C5A G7U U17C showed a nonsense suppression of no more than 0.026. With U70A C80U the nonsense suppression was no more than 0.026. For G26C G78U C82A, the nonsense suppression was no more than 0.026. Work on G7U U55C C68U A89C yielded a nonsense suppression of no more than 0.026. A30U A31U showed a nonsense suppression of 0.035. Variant G61C U76C has a nonsense suppression of 0.23. U4C U16C A31U showed a nonsense suppression of 0.97. In the case of U17G C83A, the nonsense suppression is reported as no more than 0.026. With A13C U55C the nonsense suppression was 0.827. With U57A the nonsense suppression was 0.0873. Variant G7U A87U has a nonsense suppression of no more than 0.026. A13C U16C gave a nonsense suppression of 1.12. For A13C U17A A31G, the nonsense suppression was 0.849. In the case of A31C A60U, the nonsense suppression is reported as 0.222. G6U C80U gave a nonsense suppression of no more than 0.026.
